The record followed here is ChEMBL document CHEMBL4765336, “Discovery of coumarin derivatives as potent and selective cyclin-dependent kinase 9 (CDK9) inhibitors with high antitumour activity” (Eur J Med Chem, 2020).

A word on the IC50: it is the point on the concentration scale where inhibition reaches its midpoint. For orientation: AUC(0-t) means the area under the concentration-time curve up to a stated or last time point. By half-life is commonly meant the time needed for the level to fall by half in the phase considered. One may read the bioavailability as dose-corrected exposure relative to a reference, in per cent. As usually defined, the Cmax is the peak of the concentration-time curve. As a reminder, the clearance is a measure of how efficiently the substance is removed, as volume per time.

Molecules are shown by their SMILES.

The test system of one data set is A549. The experiment in a line: Antiproliferative activity against human A549 cells assessed as inhibition of cell growth incubated for 72 hrs by Celltiter-Glo luminescent assay. Format: functional, cell-based. Conditions: A549, 72 h. An outline of the steps: (§1)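 Cells seeded in growth medium and held overnight at 37 °C; medium-only wells served as background. DMSO stocks were diluted in medium to 3× final and added; cells incubated 72 h at 37 °C, 5% CO2. Viability read by CellTiter-Glo luminescence after 60 min at room temperature. IC50 from curve fit, mean of duplicate.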

Another data set concerns MV4-11. Briefly: Antitumor activity against human MV4-11 cells xenografted in iv dosed BALB/c nude mouse assessed as tumor growth inhibition administered once daily for 21 days and measured twice per week by vernier caliper method. Format: functional, organism-based. Particulars: dose 10-40 mg/kg, time 21.0 day. On the technique in general: A xenograft is tissue or cells of one species grown in another, often human tumour cells in immunodeficient mice.

Data set [1] in a line: AUC (0 to t) in ICR mouse at 30 mg/kg, po measured up to 24 hrs by LC-MS/MS analysis. Format: ADME, organism-based. Also on record: route oral, dose 30 mg/kg, time <=24. Conditions: in vivo. An outline of the steps:
(§2)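 Male ICR mice (25.1–28.8 g, n=9), fasted overnight (12 h), single oral gavage 30 mg/kg as 3 mg/mL in 0.5% CMC-Na with 0.2% Tween 80. Venous blood drawn into EDTA-K2 at 0, 0.25, 0.5, 1, 2, 4, 8, 24 h. Plasma protein-precipitated with ACN and run on LC-MS/MS (C18, formic acid/ACN). Noncompartmental parameters taken from composite mean concentration-time data.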

The nature of data set [2]: Metabolic stability in rat liver microsomes assessed as intrinsic clearance at 1 uM incubated up to 60 mins in presence of NADPH by LC-MS/MS analysis. Particulars: read-out: CLH. Format: ADME, Microsome. Summed up: (§3)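 Liver microsomes (0.5 mg/mL) incubated at 37 °C with compound at 1.0 μM final, 3 mM MgCl2 and 1 mM NADPH in 100 mM PBS pH 7.4. Samples taken at 0, 5, 15, 30, 60 min; remaining parent measured by LC-MS/MS. k = −slope, T1/2 = 0.693/k, CLint = k/microsomal protein concentration. Midazolam served as control.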
For orientation: Microsomes from liver hold many membrane-bound enzymes, among them those of drug oxidation.

The subject of another data set is MDA-MB-231. Briefly: Antiproliferative activity against human MDA-MB-231 cells assessed as inhibition of cell growth incubated for 72 hrs by Celltiter-Glo luminescent assay. Conditions: MDA-MB-231, 72 h. The class given is functional, cell-based. Summed up: as §1
A short description of data set [3]: Half life in ICR mouse at 2 mg/kg, iv measured up to 24 hrs by LC-MS/MS analysis. The class given is ADME, organism-based. Conditions: in vivo. An outline of the steps:
(§4)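 Male ICR mice (25.1–28.8 g, n=9), fasted 12 h, given a single i.v. dose of 2.0 mg/kg at 0.4 mg/mL in DMSO/PEG200/saline (1:1:3). Blood sampled at 0, 0.083, 0.25, 0.5, 1, 2, 4, 8, 24 h. Plasma ACN-precipitated and quantified by LC-MS/MS. Parameters derived from composite mean plasma concentration-time data.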

Data set [4] can be described thus: AUC (0 to t) in ICR mouse at 2 mg/kg, iv measured up to 24 hrs by LC-MS/MS analysis. Format: ADME, organism-based. Also on record: route intravenous, dose 2 mg/kg, time <=24. Conditions: in vivo.
The target of data set [5] is Cyclin-dependent kinase 2/cyclin E1 (Homo sapiens, UniProt P24941). Briefly: Inhibition of CDK2/Cyclin E (unknown origin) preincubated for 20 mins followed by ATP addition and measured after 120 mins in presence of [33P-gamma] ATP by hotspot kinase assay. The class given is protein-complex assay. An outline of the steps: (§5)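 Radiometric filter-binding assay: kinase and substrate in 20 mM Hepes pH 7.5, 10 mM MgCl2, 1 mM EGTA, 0.02% Brij35, 0.02 mg/mL BSA, 0.1 mM Na3VO4, 2 mM DTT, 1% DMSO. Compound (top 1/10/27 μM, 3-fold serial dilutions) preincubated 20 min at 25 °C. ATP plus [γ-33P]ATP added to 10 μM final, reacted 120 min at 25 °C. IC50 from curve fit, duplicate mean.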

Data set [6] can be described thus: Oral bioavailability in ICR mouse at 30 mg/kg measured up to 24 hrs by LC-MS/MS analysis. The class given is ADME, organism-based. Particulars: in vivo. Summed up: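 ICR mice (9 per route) received 30 mg/kg p.o. or 2.0 mg/kg i.v. Plasma was sampled to 24 h and analysed by LC-MS/MS. F (%) = AUC0-∞(oral)/AUC0-∞(iv) × dose(iv)/dose(oral) × 100.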
Data set [7] in a line: Metabolic stability in rat liver microsomes assessed as half life at 1 uM incubated up to 60 mins in presence of NADPH by LC-MS/MS analysis. The class given is ADME, Microsome. Summed up: as §3
Data set [8] can be described thus: Metabolic stability in dog liver microsomes assessed as half life at 1 uM incubated up to 60 mins in presence of NADPH by LC-MS/MS analysis. Format: ADME, Canis lupus familiaris, Microsome. An outline of the steps: as §3
The target of data set [9] is Serine/threonine-protein kinase MAK (Homo sapiens) (UniProt P20794). Briefly: Inhibition of MAK (unknown origin) assessed as enzyme activity at 1 uM preincubated for 20 mins followed by ATP addition and measured after 120 mins in presence of [33P-gamma] ATP by hotspot kinase assay relative to control. Particulars: time 140.0 min. Also on record: scale not given: the % may be the effect or the level left. An outline of the steps: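 Radiometric filter-binding kinase assay, buffer pH 7.5 with 10 mM MgCl2 and 1% DMSO. Compound tested at a single 1.0 μM, preincubated 20 min at 25 °C. Reaction started with ATP/[γ-33P]ATP at 10 μM final, run 120 min at 25 °C. Remaining % enzyme activity reported, n=2.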

Data set [10] in a line: Cmax in ICR mouse at 30 mg/kg, po measured up to 24 hrs by LC-MS/MS analysis. The class given is ADME, organism-based. Further details: route oral, dose 30 mg/kg, time <=24. Particulars: in vivo. Summed up: as §2
Data set [11] deals with Voltage-gated inwardly rectifying potassium channel KCNH2 (Homo sapiens, UniProt Q12809). Briefly: Inhibition of fluorescently labeled tracer binding to human ERG by competitive binding assay. Summed up:
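Fluorescent tracer competition assay against a membrane preparation containing hERG.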

For a further data set, the system named is NCI-N87. The experiment in a line: Antiproliferative activity against human NCI-N87 cells assessed as inhibition of cell growth incubated for 72 hrs by Celltiter-Glo luminescent assay. Conditions: NCI-N87, 72 h. The class given is functional, cell-based. Summed up: as §1
Data set [12] can be described thus: Clearance in ICR mouse at 2 mg/kg, iv measured up to 24 hrs by LC-MS/MS analysis. Conditions: in vivo. The class given is ADME, organism-based. Summed up:
as §4

A further data set addresses CDK8/Cyclin C (Homo sapiens, UniProt P49336). Briefly: Inhibition of CDK8/Cyclin C (unknown origin) preincubated for 20 mins followed by ATP addition and measured after 120 mins in presence of [33P-gamma] ATP by hotspot kinase assay. Format: protein-complex assay. Summed up: as §5
A further data set concerns HepG2. The experiment in a line: Antiproliferative activity against human HepG2 cells assessed as inhibition of cell growth incubated for 72 hrs by Celltiter-Glo luminescent assay. Conditions: HepG2, 72 h. Format: functional, cell-based. Summed up:
as §1
A general note: In ATP-based viability assays light output follows the ATP content of the culture.

Data set [13] can be described thus: Toxicity in BALB/c nude mouse xenografted with human MV4-11 cells assessed as mortality at 40 mg/kg, iv administered once daily for 21 days and measured 2 or 3 times per week. The class given is organism-based. Conditions: in vivo, 504 h, time 21 day. Summed up:
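Female BALB/c nude mice, six weeks old, with subcutaneous right-flank MV4-11 xenografts (5 million cells in PBS mixed 1:1 with Matrigel). Daily intravenous dosing started at tumour size 150–200 mm³, 6 mice per group, for 21 consecutive days. Vehicle was dimethylacetamide 20%/polyoxyethylated castor oil 40%/anhydrous ethanol 40%. Body weight was recorded two or three times weekly, and mortality was monitored throughout treatment.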

Another data set deals with A-375. Briefly: Antiproliferative activity against human A-375 cells assessed as inhibition of cell growth incubated for 72 hrs by Celltiter-Glo luminescent assay. Conditions: A-375, 72 h. The class given is functional, cell-based. An outline of the steps:
as §1

Sequence of CDK8/Cyclin C (P49336 whole entry): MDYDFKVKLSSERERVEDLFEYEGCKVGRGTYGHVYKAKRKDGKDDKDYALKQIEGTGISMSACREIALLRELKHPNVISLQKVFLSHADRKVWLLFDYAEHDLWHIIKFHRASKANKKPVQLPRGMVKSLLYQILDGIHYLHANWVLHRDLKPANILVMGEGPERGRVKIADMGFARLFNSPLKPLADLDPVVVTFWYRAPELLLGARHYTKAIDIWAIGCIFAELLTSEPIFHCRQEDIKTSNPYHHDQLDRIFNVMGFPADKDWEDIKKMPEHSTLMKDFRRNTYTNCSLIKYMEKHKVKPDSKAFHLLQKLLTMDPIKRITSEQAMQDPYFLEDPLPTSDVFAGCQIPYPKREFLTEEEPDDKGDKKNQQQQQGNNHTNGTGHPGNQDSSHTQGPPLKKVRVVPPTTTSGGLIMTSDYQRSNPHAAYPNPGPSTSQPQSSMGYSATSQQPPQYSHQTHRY
Sequence of CDK8/Cyclin C (P24863 whole entry, further chain): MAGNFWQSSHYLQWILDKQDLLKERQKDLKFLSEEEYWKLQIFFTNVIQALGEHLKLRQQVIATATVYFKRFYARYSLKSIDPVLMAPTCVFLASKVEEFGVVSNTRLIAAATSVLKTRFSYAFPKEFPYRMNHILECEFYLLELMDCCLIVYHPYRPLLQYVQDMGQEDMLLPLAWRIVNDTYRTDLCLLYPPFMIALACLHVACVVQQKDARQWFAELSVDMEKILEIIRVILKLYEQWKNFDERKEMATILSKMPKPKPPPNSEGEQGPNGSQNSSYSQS
Sequence of Serine/threonine-protein kinase MAK (Homo sapiens) (P20794 whole entry): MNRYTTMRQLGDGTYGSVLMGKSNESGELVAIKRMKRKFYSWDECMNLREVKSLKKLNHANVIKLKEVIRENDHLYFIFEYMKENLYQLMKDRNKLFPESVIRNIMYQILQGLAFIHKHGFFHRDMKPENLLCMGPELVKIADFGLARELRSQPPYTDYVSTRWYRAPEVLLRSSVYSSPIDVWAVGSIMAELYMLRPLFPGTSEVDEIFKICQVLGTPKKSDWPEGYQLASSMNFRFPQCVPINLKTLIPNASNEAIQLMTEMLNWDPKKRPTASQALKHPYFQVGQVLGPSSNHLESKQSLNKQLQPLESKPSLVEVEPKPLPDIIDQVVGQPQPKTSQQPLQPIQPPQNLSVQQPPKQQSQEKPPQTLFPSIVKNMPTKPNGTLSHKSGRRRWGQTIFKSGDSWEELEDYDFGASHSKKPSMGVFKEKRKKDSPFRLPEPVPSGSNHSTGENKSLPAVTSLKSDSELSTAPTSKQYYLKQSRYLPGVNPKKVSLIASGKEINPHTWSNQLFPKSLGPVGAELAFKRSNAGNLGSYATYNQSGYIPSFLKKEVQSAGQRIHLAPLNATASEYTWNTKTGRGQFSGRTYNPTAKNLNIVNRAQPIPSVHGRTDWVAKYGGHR
Sequence of Voltage-gated inwardly rectifying potassium channel KCNH2 (Q12809 whole entry): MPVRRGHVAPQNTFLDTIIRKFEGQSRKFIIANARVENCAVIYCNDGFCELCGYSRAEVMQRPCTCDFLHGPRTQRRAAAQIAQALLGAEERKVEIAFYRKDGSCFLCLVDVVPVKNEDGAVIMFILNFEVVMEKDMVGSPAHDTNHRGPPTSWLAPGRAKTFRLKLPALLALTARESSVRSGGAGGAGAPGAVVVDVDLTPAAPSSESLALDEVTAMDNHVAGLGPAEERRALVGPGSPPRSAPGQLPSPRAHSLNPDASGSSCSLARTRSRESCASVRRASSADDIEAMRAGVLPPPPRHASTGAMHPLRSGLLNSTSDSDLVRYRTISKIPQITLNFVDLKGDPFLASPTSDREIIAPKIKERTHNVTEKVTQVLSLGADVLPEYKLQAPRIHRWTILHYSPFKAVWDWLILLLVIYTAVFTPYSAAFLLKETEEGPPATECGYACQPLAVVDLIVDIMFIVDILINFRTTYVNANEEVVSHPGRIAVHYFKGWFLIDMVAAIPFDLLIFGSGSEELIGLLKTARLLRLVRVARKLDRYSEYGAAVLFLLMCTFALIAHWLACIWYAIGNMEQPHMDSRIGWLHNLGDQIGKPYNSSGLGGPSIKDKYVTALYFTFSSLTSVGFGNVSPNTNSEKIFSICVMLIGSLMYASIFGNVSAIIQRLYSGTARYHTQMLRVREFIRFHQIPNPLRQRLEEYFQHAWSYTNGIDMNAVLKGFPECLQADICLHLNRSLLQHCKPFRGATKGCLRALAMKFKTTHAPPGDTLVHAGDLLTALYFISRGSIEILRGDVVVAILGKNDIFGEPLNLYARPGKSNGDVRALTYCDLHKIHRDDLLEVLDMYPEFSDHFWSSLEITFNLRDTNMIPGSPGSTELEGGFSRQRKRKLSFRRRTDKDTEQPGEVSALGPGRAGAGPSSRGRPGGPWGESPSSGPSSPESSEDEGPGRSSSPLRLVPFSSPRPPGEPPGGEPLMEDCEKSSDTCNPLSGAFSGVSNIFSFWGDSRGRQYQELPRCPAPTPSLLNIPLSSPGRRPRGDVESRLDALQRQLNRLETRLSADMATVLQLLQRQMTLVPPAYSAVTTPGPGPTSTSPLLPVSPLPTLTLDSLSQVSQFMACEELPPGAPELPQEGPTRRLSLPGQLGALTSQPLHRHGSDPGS

On to `COc1cc(F)ccc1-c1nc(Nc2ccc3c(N4CCOCC4)c(C(C)=O)c(=O)oc3c2)ncc1F`, for which the IC50 in the data set on A549 came out at 0.47 µM; in the data set on MDA-MB-231, 0.23 µM; in [5] it was 1.01 µM; in data set [11] it was 10.1 µM; with NCI-N87, 0.6 µM; at CDK8/Cyclin C, 6.5 µM. Also, the IC50 in the data set on HepG2 is 0.1 µM; with A-375 it was 0.09 µM. In addition, the figures for the Activity entry (in the data set on MV4-11; in data set [9]; in data set [13]) were “Dose-dependent effect”, below 10% and “Non-Toxic”, respectively. The values for the AUC(0-t) at 24 h in data set [1] and in data set [4] were 1200 ng·h/mL and 560 ng·h/mL, respectively. Moreover, the microsomal CLint at 1 µM in [2] was 689 µL/min/mg. The half-life in [3] is 13.8 min. The same compound showed a bioavailability in data set [6] of 14.3%. Also, the half-life at 1 µM in [7] was 2.01 min; in data set [8], 14 min. Also, in data set [10], the Cmax worked out at 665 ng/mL. This compound also gave a clearance in data set [12] of 59.3 mL/min/kg.
